In the library only some 2.3% were active in any assay of this set; here they are far more common.
CRFR2-BP ag – CRF-BP/CRF-R2 complex agonism. activation, % at 13.2 µM. 0.46% of 350,000 active. HEK293 CRF-R2/CRF-BP, calcium dye fluorescence (FLIPR); percent of saturating CRF peptide response;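 active = activation of at least 50%, plus an integration ratio under a set limit after plate pattern correction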
TPT1 inh – C. albicans TPT1 enzyme inhibition | recombinant caTPT1, FP RNA substrate dephosphorylation | AID 1962 | inhibition, % at 5 µM | 0.81% of 300,000 active;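 active = inhibition above the mean of all tested compounds plus 3 SD, set per screening campaign, cut at about 24% in these data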
Rpn11 block – Rpn11 (human) deubiquitinase inhibition; human 26S proteasome, Ub4-pepOG fluorescence polarization; 20S core pre-blocked with epoxomicin; AID 588493; calls only at 20 µM; O00487; 0.59% of 360,000 active;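 active = inhibition at 20 µM, scaled to each plate's controls, above about 33%, limit read from the data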
Target sequence (O00487 whole entry, looked up): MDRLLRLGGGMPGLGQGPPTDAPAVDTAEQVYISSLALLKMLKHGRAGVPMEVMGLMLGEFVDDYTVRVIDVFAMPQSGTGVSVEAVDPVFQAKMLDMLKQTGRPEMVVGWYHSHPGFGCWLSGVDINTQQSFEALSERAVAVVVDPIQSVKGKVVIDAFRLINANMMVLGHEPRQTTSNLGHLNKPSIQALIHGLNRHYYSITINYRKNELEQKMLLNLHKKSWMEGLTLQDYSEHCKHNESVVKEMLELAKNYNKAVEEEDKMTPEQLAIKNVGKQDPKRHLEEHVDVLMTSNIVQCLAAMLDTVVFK
HNF4A DNA FP – change in binding of human HNF4 alpha to DNA. activity change, % at 10 µM. AID 1224865. 0.3% of 360,000 active. HNF4a-FITC DNA binding, fluorescence polarization, 1 h. P41235; in the data active = activity change above about 30%, passing the limit was not always enough
CSN deneddyl inh – blocks human CSN-mediated cullin deneddylation; Purified CSN, SCF-Nedd8-OG deneddylation, fluorescence polarization; inhibition, % at 12.5 µM; 0.38% of 360,000 active;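 active = pattern-corrected inhibition above about 35%, with an unprinted fluorescence ratio check between 0.5 and 1.5, limit read from the data, passing the limit was not always enough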
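Assay system: Purified human Csn5 enzyme expressed in HEK293T cells | Amount: Enzyme 0.24 nM | Measured by: Fluorescence polarization readout | Medium: Tris/NaCl/DTT buffer, pH 7.5 | Compound dosing: One concentration, 12.5 µM, 0.25% DMSO | Times: 90 min incubation of compound, enzyme and substrate at room temperature | Control set: no-enzyme wells high, enzyme-with-substrate wells low | Read-out: % inhibition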
CRFBP-R2 block – antagonists of CRF-binding protein/CRF-R2 receptor complex. HEK293 CRF-R2/CRF-BP, CRF-induced calcium fluorescence. inhibition, % at 11.8 µM. 0.59% of 350,000 active. AID 588475;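 active = inhibition of the ligand-induced calcium signal above about 50% at the single tested concentration, limit read from the data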
TPT1 inh confirm – confirmation of Candida albicans TPT1 inhibitors; recombinant caTPT1, fluorescence polarization, RNase T1 coupled; inhibition, % at 5 µM; 74% of 2,400 active; AID 2149; shares compounds with TPT1 inh;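 active = inhibition above the primary screen limit, the mean inhibition of all tested compounds plus 3 SD, cut at about 25% in these data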
RNase T1 inh – blocks Aspergillus oryzae RNase T1, a TPT1 counter-screen; shares compounds with TPT1 inh; RNase T1 cleavage, fluorescence polarization, 1536-well; inhibition, % at 5 µM; 83% of 2,400 active; AID 2153;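 active = inhibition above the solvent-only control well mean plus 3 SD, limit set per screening run, cut at about 23% in these data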;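 note: inhibitors block cleavage so intact labeled substrate keeps polarization high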
Target sequence (P00651 whole entry, looked up): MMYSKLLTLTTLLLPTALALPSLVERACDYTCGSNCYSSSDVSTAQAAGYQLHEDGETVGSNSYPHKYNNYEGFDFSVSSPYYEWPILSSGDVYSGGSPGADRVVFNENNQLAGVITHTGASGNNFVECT
Rpn11 inh conf – Rpn11 inhibition confirmation, single concentration; shares compounds with Rpn11 block; purified human 26S proteasome, Ub4-pepOG fluorescence polarization; proteasome pretreated with epoxomicin; inhibition, % at 20 µM; 29% of 1,900 active; AID 602318
MMP-2 counter-1 – blocks human MMP-2, flagging nonselective RPN11 hits | 4% of 1,900 active | recombinant MMP-2, FRET peptide cleavage fluorescence | shares compounds with Rpn11 block | inhibition, % at 20 µM;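 note: human MMP-2 activated beforehand with APMA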
Thrombin FP – thrombin (bovine) inhibition counter-screen; shares compounds with Rpn11 block; bovine thrombin cleavage of Ub4-pepOG, fluorescence polarization; inhibition, % at 20 µM; 13% of 1,900 active;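 active = mean inhibition at least 40% at 20 µM, or signal 3 deviations below plate average, so some actives read negative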
CSN deneddyl val – validation of inhibitors of human CSN-mediated cullin deneddylation. shares compounds with CSN deneddyl inh. Csn5 deneddylation of SCF-Nedd8OG, fluorescence polarization, 90 min. inhibition, % at 16.6 µM. 62% of 540 active. AID 720654; in the data active = inhibition above about 50%
MMP-2 counter-2 – blocks human MMP-2 in a CSN deneddylation counter-screen; shares compounds with CSN deneddyl inh; recombinant MMP-2, FRET substrate fluorescence, 60 min; inhibition, % at 16.6 µM; 33% of 540 active; AID 720655;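 active = corrected plate-normalized z-score of 5 or more, or -5 or less, or inhibition of 15% or more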
Thrombin cntr – blocks bovine thrombin in a CSN deneddylation counter-screen; shares compounds with CSN deneddyl inh; bovine thrombin cleavage of Ub4-pepOG, fluorescence polarization; inhibition, % at 16.6 µM; 49% of 540 active; AID 720656;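 active = inhibition at or above a set limit, with a fluorescence interference ratio between 0.5 and a set maximum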
Large screens that a line does not name were inactive (follow-up assays come after a bar, where shown). Cut-off read from the data, not from the text of the source, unless noted: active = inhibition above about 40%; inactive = the rest.

CCOC(=O)SC1=N/C(=C\c2ccc(N(C)C)cc2)C(=O)S1	TPT1 inh 82, HNF4A DNA FP 79, CSN deneddyl inh 43 (not shown: Rpn11 block) | TPT1 inh confirm 101 | RNase T1 inh 102 | CSN deneddyl val 80 | MMP-2 counter-2 inactive | Thrombin cntr 46
Cc1c(C#N)c(O)[nH]c(=O)c1N=Nc1ccc(Br)cc1C(=O)O	TPT1 inh 29, HNF4A DNA FP 86, CSN deneddyl inh 56 (not shown: Rpn11 block) | TPT1 inh confirm 43 | RNase T1 inh 65 | CSN deneddyl val inactive | MMP-2 counter-2 inactive | Thrombin cntr 53
CN(/N=C/c1ccc(-c2ccc([N+](=O)[O-])cc2)o1)c1ccccc1	CRFR2-BP ag 79, TPT1 inh 73, HNF4A DNA FP 48, CSN deneddyl inh 50 (not shown: Rpn11 block) | TPT1 inh confirm 74 | RNase T1 inh 82 | CSN deneddyl val 92 | MMP-2 counter-2 inactive | Thrombin cntr 25
Cc1cc2oc3ccc(NCCCn4ccnc4)cc3c(=O)c2cc1C	TPT1 inh 55, HNF4A DNA FP 73, CSN deneddyl inh 48 (not shown: Rpn11 block) | TPT1 inh confirm 64 | RNase T1 inh 73 | CSN deneddyl val 137 | MMP-2 counter-2 61 | Thrombin cntr 30
O=C(N/N=C\c1c(O)ccc2ccccc12)c1ccc(S(=O)(=O)N2CCCCC2)cc1	CRFR2-BP ag 203, TPT1 inh 96, HNF4A DNA FP 71, CSN deneddyl inh 96 (not shown: Rpn11 block) | TPT1 inh confirm 100 | RNase T1 inh 101 | CSN deneddyl val 176 | MMP-2 counter-2 -44 | Thrombin cntr inactive
CC(C)CC[n+]1ccccc1/C=C/c1ccc(N(C)C)cc1	CRFR2-BP ag 51, TPT1 inh 44, HNF4A DNA FP 55, CSN deneddyl inh 38 (not shown: Rpn11 block) | TPT1 inh confirm 49 | RNase T1 inh 58 | CSN deneddyl val 88 | MMP-2 counter-2 -58 | Thrombin cntr inactive
O=C1NC(=Nc2ccccc2)S/C1=C\C=C\c1ccco1	TPT1 inh 24, Rpn11 block active, CSN deneddyl inh 74 | TPT1 inh confirm inactive | RNase T1 inh 34 | Rpn11 inh conf inactive | MMP-2 counter-1 52 | Thrombin FP inactive | CSN deneddyl val 80 | MMP-2 counter-2 inactive | Thrombin cntr inactive
O=C(NC1CC1)C1CCCN1C(=O)NC1CCCCC1 (stereo unspecified)	none
Cc1cccc(-n2ccnc2SCC(=O)Nc2ccc3c(c2)OCCO3)c1	none
COc1cccc(/C=C/C(=O)NCCc2ccc(OC)c(OC)c2)c1	none
COc1ccc(Cl)cc1C(=O)Nc1cccc(-c2ccc3nncn3n2)c1	TPT1 inh 38, Rpn11 block active, HNF4A DNA FP 55, CSN deneddyl inh 137 | TPT1 inh confirm 55 | RNase T1 inh 28 | Rpn11 inh conf 76 | MMP-2 counter-1 inactive | Thrombin FP inactive | CSN deneddyl val inactive | MMP-2 counter-2 18 | Thrombin cntr 22
C=CCN1C(=O)/C(=C\C=C2\N(C)c3ccccc3C2(C)C)SC1=S	CRFR2-BP ag 104, TPT1 inh 116, CSN deneddyl inh 72 (not shown: Rpn11 block) | TPT1 inh confirm 120 | RNase T1 inh 115 | CSN deneddyl val 117 | MMP-2 counter-2 -35 | Thrombin cntr inactive
O=C(NNC(=O)NC1CCCCC1)NC1CCCCC1	none
O=C(CNC(=O)c1ccc(S(=O)(=O)N2CCCC2)cc1)N/N=C/c1ccccc1Cl	none
COc1cc(/C=N/NC(=O)c2nnn(-c3nonc3N)c2-c2cccs2)ccc1O	none
O=c1[nH]c(=S)[nH]c2c1C(c1ccc(Br)cc1)c1c([nH]c(=S)[nH]c1=O)O2	TPT1 inh 82, Rpn11 block active, CSN deneddyl inh 84 | TPT1 inh confirm inactive | RNase T1 inh inactive | Rpn11 inh conf 49 | MMP-2 counter-1 inactive | Thrombin FP inactive | CSN deneddyl val 50 | MMP-2 counter-2 33 | Thrombin cntr 85
c1ccc(N2CCOCC2)c(Nc2nc3ccccc3n3cnnc23)c1	none
CC(C)(C)C(=O)NC(CC(=O)O)c1ccccc1 (stereo unspecified)	none
CC(C)NC1=C(Cl)C(=O)c2ccccc2C1=O	none
CC(C)(C)c1csc(NC(=O)c2cccs2)n1	none
CC(C)(C)N(Cc1ccccc1)C(=O)c1ccc(Cl)cc1[N+](=O)[O-]	none
CCN(CC)c1ccc(-c2sc(Nc3ccccc3)n[n+]2-c2ccc(F)cc2)cc1	TPT1 inh 95, CSN deneddyl inh 65 (not shown: Rpn11 block) | TPT1 inh confirm 120 | RNase T1 inh 117 | CSN deneddyl val 146 | MMP-2 counter-2 inactive | Thrombin cntr inactive
CCOc1ccc(N(C)c2ccc(/C=C3/SC(=S)NC3=O)cc2)cc1	CRFR2-BP ag 68, TPT1 inh 115, CSN deneddyl inh 87 (not shown: Rpn11 block) | TPT1 inh confirm 128 | RNase T1 inh 127 | CSN deneddyl val inactive | MMP-2 counter-2 24 | Thrombin cntr 66
Cc1ccc(-n2cccc2/C=C2/C(=N)N3C(=NC2=O)SN=C3S(C)(=O)=O)cc1Cl	TPT1 inh 32, Rpn11 block active, CSN deneddyl inh 59, CRFBP-R2 block 50 | TPT1 inh confirm 35 | RNase T1 inh 48 | Rpn11 inh conf 160 | MMP-2 counter-1 inactive | Thrombin FP 109 | CSN deneddyl val inactive | MMP-2 counter-2 inactive | Thrombin cntr 39
CC1=CC(=O)C=C(C)C1=NOS(=O)(=O)c1ccccc1	none (no result: TPT1 inh)

Screening results deposited in PubChem by several laboratories.
